Screening results from PubChem.
Sampled rows, rich in hits. Any-hit rate of the full collection: about 2.1%.
CXCR6 block – inhibitors of human CXCR6 receptor; 0.36% of 360,000 active; CHO-K1 PathHunter CXCR6 beta-arrestin, luminescence; O00574; inhibition, % at 20 µM; in the data active = inhibition above about 34%, passing the limit was not always enough;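 note: antagonist mode with CXCL16 agonist at 10 nM final; 0% = 10 nM CXCL16 with DMSO and 100% = unstimulated wells without agonist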
CCR6 antagonist – CCR6 (human) receptor antagonism; AID 493098; inhibition, % at 20 µM; CHO-K1 CCR6 PathHunter beta-arrestin, luminescence, CCL20-stimulated; 0.49% of 340,000 active;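 active = compounds whose inhibition of the agonist-driven luminescence signal at 20 µM reaches about 50%, limit read from the data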;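 note: cells stimulated with CCL20 at 14 nM final; plate controls were DMSO with CCL20 for no effect and DMSO without agonist for full effect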
Target sequence (P51684 whole entry, looked up): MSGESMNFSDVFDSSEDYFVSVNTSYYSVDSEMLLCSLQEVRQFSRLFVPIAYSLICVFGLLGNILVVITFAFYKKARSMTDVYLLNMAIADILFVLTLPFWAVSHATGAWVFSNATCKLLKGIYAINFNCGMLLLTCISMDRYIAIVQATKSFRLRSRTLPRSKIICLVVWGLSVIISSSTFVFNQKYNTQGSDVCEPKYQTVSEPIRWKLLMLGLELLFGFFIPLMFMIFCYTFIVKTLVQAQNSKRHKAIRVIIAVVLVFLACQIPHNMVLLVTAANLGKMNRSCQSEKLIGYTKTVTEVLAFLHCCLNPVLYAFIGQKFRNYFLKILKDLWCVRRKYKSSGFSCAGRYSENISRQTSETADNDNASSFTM
HTR2A ag – activates the mouse 5-HT2A serotonin receptor; CHO-K1 mHTR2A beta-arrestin complementation, luminescence; percent of 30 µM serotonin response; 0.66% of 360,000 active; activation, % at 7.6 µM; AID 624169; P35363;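 active = activation above a run cutoff, the mean activation of all tested compounds plus 3 SD, cut at about 14% in these data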;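 note: 0% = plate median of compound wells and 100% = 30 µM serotonin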
APJ agonist – activates the human apelin receptor APJ | P35414 | CHO-K1 APJ PathHunter beta-arrestin, luminescence; 0% DMSO wells, 100% apelin | activation, % at 20 µM | 0.11% of 330,000 active | AID 2520;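 active = activation more than six SD over the plate average, tested at 20 µM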;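 note: 0% = DMSO alone and 100% = apelin-13 at 10 nM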
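assay system = CHO-K1 APJ beta-arrestin complementation cell line | input = cell density 1000 per well | dosing = compound 20 µM once, DMSO 1% | timing = compound 90 min 25 °C, reagent 1 h | measured by = luminescence from split beta-galactosidase complementation, Galacton Star/Emerald II substrate | read-out basis = APJ agonist activity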
APJ antagonist – blocks the human apelin receptor APJ; P35414; inhibition, % at 20 µM; CHO-K1 APJ beta-arrestin complementation, luminescence; 0.32% of 330,000 active;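 active = inhibition above about 40% at 20 µM, limit read from the data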;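 note: cells challenged with 10 nM apelin-13 agonist together with compound; plate controls were apelin-13 plus DMSO wells for no effect and DMSO wells lacking apelin-13 for full effect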
EBI2 antag – EBI2 (human) antagonism; AID 651636; EBI2 beta-arrestin recruitment, luminescence, 7a,25-OHC stimulated; inhibition, % at 5 µM; 0.81% of 360,000 active; P32249; in the data active = inhibition above about 38%;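 note: enzyme fragment complementation signal reports receptor beta-arrestin coupling in cells; 0% = agonist plus DMSO wells and 100% = wells without agonist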
APJ ag confirm – APJ receptor agonism confirmation. 10% of 310 active. CHO-K1 APJ PathHunter beta-arrestin, luminescence. shares compounds with APJ agonist. activation, % at 20 µM. AID 2764;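 active = activation above 40%, taking the highest of four retests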;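 note: plate controls were DMSO wells for no effect and apelin-13 at 10 nM for full effect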
APJ antag confirm – confirmation of human APJ apelin receptor antagonists | inhibition, % at 20 µM | APJ beta-arrestin recruitment, luminescence, antagonist mode | shares compounds with APJ antagonist | 66% of 950 active; in the data active = inhibition above about 50%
CXCR6 confirm – CXCR6 antagonism confirmation, single concentration. shares compounds with CXCR6 block. CHO-K1 CXCR6 PathHunter beta-arrestin, luminescence. inhibition, % at 20 µM. 65% of 700 active. AID 602409;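 active = mean inhibition over four retests above 40%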;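 note: receptor stimulated with 10 nM CXCL16 agonist; beta-galactosidase fragment complementation upon beta-arrestin recruitment to receptor; plate controls were CXCL16 plus DMSO for no effect and DMSO without CXCL16 for full effect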
MOR ag counter – activates human mu opioid receptor in HTR2A counterscreen | activation, % at 9.3 µM | shares compounds with HTR2A ag | U2OS OPRM1 beta-arrestin PathHunter, luminescence; DMSO 0%, DAMGO 9.3 µM 100% | 5.3% of 2,300 active;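 active = mean activation above the mean of DMSO-only wells plus 3 SD, cut at about 0.5% in these data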
HTR2A ag conf – confirmation of mouse HTR2A serotonin receptor agonists | shares compounds with HTR2A ag | CHO-K1 PathHunter beta-arrestin recruitment, luminescence; DMSO 0%, 30 µM serotonin 100% | activation, % at 7.6 µM | 19% of 2,300 active;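 active = mean activation across triplicates above the hit threshold derived in the original primary screen, cut at about 15% in these data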
EBI2 antag conf – EBI2 (human) antagonism, single concentration confirmation; EBI2 beta-arrestin luminescence, 7a,25-OHC antagonism; inhibition, % at 5 µM; AID 651997; shares compounds with EBI2 antag; 29% of 2,400 active;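 active = inhibition of at least 50%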
EBI2 agonist – activates EBI2, counter-screen for EBI2 antagonists. shares compounds with EBI2 antag. EBI2-expressing cells, agonist mode, luminescence, 60 min; 0% vehicle, 100% 7α,25-dihydroxycholesterol control. activation, % at 5 µM. 2,400 tested, under 10 active. AID 652000;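 active = activation of at least 50%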
bGal counter – inhibits E. coli beta-galactosidase, counter-screen for EBI2 antagonists. purified beta-galactosidase, luminescent Galacton Star, 15 min. 1% of 2,400 active. shares compounds with EBI2 antag. inhibition, % at 5 µM. AID 652176;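 active = replicate-average signal at least 3 plate SD below neutral wells, shown as high inhibition, flagging enzyme-inhibiting false positives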;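 note: 0% = DMSO wells with enzyme and 100% = wells lacking enzyme; higher means stronger loss of beta-gal luminescence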
* hit, by the source's call.

For CC(C)Oc1cccc(C(=O)NC(=S)N2CCN(c3ccc(C(F)(F)F)cc3[N+](=O)[O-])CC2)c1 the results were CXCR6 block 27, CCR6 antagonist 38, HTR2A ag 2, APJ agonist 0, APJ antagonist 6 and EBI2 antag 9.
Screening C/C(=N\NC(=O)c1cc2ccccc2cc1O)c1ccccn1 returned CXCR6 block 18, CCR6 antagonist 20, HTR2A ag 1, APJ agonist -20, APJ antagonist 44*, EBI2 antag 50*, APJ antag confirm 30, EBI2 antag conf 76*, EBI2 agonist -2 and bGal counter -2.
CC(=O)Nc1ccc(S(=O)(=O)N2CCN(c3cccc(C)c3C)CC2)cc1 was read as CXCR6 block -11, CCR6 antagonist 10, HTR2A ag -6, APJ agonist -5, APJ antagonist 8 and EBI2 antag 1.
Cc1c(Cl)sn(-c2ccc(Cl)cc2)c1=O was read as CXCR6 block 74*, CCR6 antagonist 92*, HTR2A ag 17*, APJ agonist 26*, APJ antagonist 38, EBI2 antag 70*, APJ ag confirm 26, CXCR6 confirm 94*, MOR ag counter 3.3* and HTR2A ag conf 0.
`O=C(O)c1ccc2c(c1)N(Cc1ccccc1)C(=O)c1ccccc1S2=O` (stereo not given) gave CXCR6 block 5, CCR6 antagonist -10, HTR2A ag 1, APJ agonist -5, APJ antagonist 0 and EBI2 antag 1.
For CCc1ccc(NC(=S)Nc2cccc3cnccc23)cc1 the results were CXCR6 block -5, CCR6 antagonist 15, HTR2A ag -5, APJ agonist 15*, APJ antagonist -113, EBI2 antag 50*, APJ ag confirm -1, EBI2 antag conf 9, EBI2 agonist 0 and bGal counter -3.
For COc1ccc(C(=O)NNC(=S)NC(=O)c2ccco2)cc1 the results were CXCR6 block 15, CCR6 antagonist 42, HTR2A ag 1, APJ agonist -5, APJ antagonist 21 and EBI2 antag 5.
`O=C1C(Cc2ccccc2)Nc2ncnc(N3CCN(c4ccccc4)CC3)c2N1Cc1ccc(Br)cc1` (stereo not given) gave CXCR6 block 74*, CCR6 antagonist 87*, HTR2A ag -30, APJ agonist -12, APJ antagonist 82*, EBI2 antag 75*, APJ antag confirm 118*, CXCR6 confirm 79*, EBI2 antag conf 71*, EBI2 agonist -4 and bGal counter 41*.
`CC(=O)OCCCNc1cc(Sc2ccc(C)cc2)c2nonc2c1[N+](=O)[O-]` gave CXCR6 block 71*, CCR6 antagonist 70*, HTR2A ag 0, APJ agonist -8, APJ antagonist 71*, EBI2 antag 85*, APJ antag confirm 103*, EBI2 antag conf 45, EBI2 agonist -1 and bGal counter 2.
